Results reported in ChEMBL document CHEMBL4261538, “Synthesis and molecular docking studies of xanthone attached amino acids as potential antimicrobial and anti-inflammatory agents” (Medchemcomm, 2017).
Activity calls are given as the source filed them. No cut-off for these calls is given here.

Experiments:
Klebsiella pneumoniae [1] = assay: Antibacterial activity against Klebsiella pneumoniae at 50 ug/ml incubated for 24 hrs by agar well diffusion method; format: functional; conditions: read-out: DIZ
Method in brief: (§1)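 Bacteria grown in nutrient broth at 37 °C for 24 h, then subcultured at room temperature. Compounds dissolved in DMSO at 5 mg mL⁻¹ and 5–20 µL added to 6 mm wells, giving 25, 50, 75, 100 µg per well. Gentamicin was the positive control and DMSO the negative control. Plates held at 37 °C for 24 h, then inhibition zone diameter (mm) measured. Values are means of three determinations.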

Klebsiella pneumoniae [2] = assay: Antibacterial activity against Klebsiella pneumoniae at 25 ug/ml incubated for 24 hrs by agar well diffusion method; format: functional; conditions: read-out: DIZ; method in brief: as §1
Erythrocyte = assay: Anti-inflammatory activity in human RBC assessed as inhibition of hypotonic solution-induced hemolysis after 10 mins by spectrophotometric method; format: functional, cell-based
Method in brief: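 Human blood (heparinized) washed with 0.9% saline, packed cells made into a 40% v/v stock in isotonic phosphate buffer (154 mM NaCl, 10 mM sodium phosphate, pH 7.4). Stock RBC mixed with hypotonic buffer (50 mM NaCl, 10 mM phosphate, pH 7.4) plus sample at 20–100 µg mL⁻¹.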

Candida albicans [3] = assay: Antifungal activity against Candida albicans at 50 ug/ml incubated for 48 hrs by agar well diffusion method; format: functional; conditions: read-out: DIZ
Method in brief: (§2)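 Compounds dissolved in DMSO at 5 mg mL⁻¹ and 5–20 µL added to 6 mm wells, giving 25, 50, 75, 100 µg per well. Bavistin was the positive control and DMSO the negative control. Plates incubated at 28 °C for 48 h, then inhibition zone diameter (mm) measured. Values are means of three determinations.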

Staphylococcus aureus [4] = assay: Antibacterial activity against Staphylococcus aureus at 100 ug/ml incubated for 24 hrs by agar well diffusion method; format: functional; conditions: read-out: DIZ; method in brief: as §1
Staphylococcus aureus [5] = assay: Antibacterial activity against Staphylococcus aureus at 25 ug/ml incubated for 24 hrs by agar well diffusion method; format: functional; conditions: read-out: DIZ; method in brief: as §1
Candida albicans [6] = assay: Antifungal activity against Candida albicans at 25 ug/ml incubated for 48 hrs by agar well diffusion method; format: functional; conditions: read-out: DIZ; method in brief: as §2
Staphylococcus aureus [7] = assay: Antibacterial activity against Staphylococcus aureus at 50 ug/ml incubated for 24 hrs by agar well diffusion method; format: functional; conditions: read-out: DIZ; method in brief: as §1
Klebsiella pneumoniae [8] = assay: Antibacterial activity against Klebsiella pneumoniae at 100 ug/ml incubated for 24 hrs by agar well diffusion method; format: functional; conditions: read-out: DIZ; method in brief: as §1
Staphylococcus aureus [9] = assay: Antibacterial activity against Staphylococcus aureus at 75 ug/ml incubated for 24 hrs by agar well diffusion method; format: functional; conditions: read-out: DIZ; method in brief: as §1
Fusarium oxysporum [10] = assay: Antifungal activity against Fusarium oxysporum at 100 ug/ml incubated for 48 hrs by agar well diffusion method; format: functional; conditions: read-out: DIZ; method in brief: as §2
Candida albicans [11] = assay: Antifungal activity against Candida albicans at 100 ug/ml incubated for 48 hrs by agar well diffusion method; format: functional; conditions: read-out: DIZ; method in brief: as §2
Aspergillus niger [12] = assay: Antifungal activity against Aspergillus niger at 50 ug/ml incubated for 48 hrs by agar well diffusion method; format: functional; method in brief: as §2
Escherichia coli [13] = assay: Antibacterial activity against Escherichia coli at 75 ug/ml incubated for 24 hrs by agar well diffusion method; format: functional; conditions: read-out: DIZ; method in brief: as §1
Bacillus subtilis [14] = assay: Antibacterial activity against Bacillus subtilis at 25 ug/ml incubated for 24 hrs by agar well diffusion method; format: functional; method in brief: as §1
Escherichia coli [15] = assay: Antibacterial activity against Escherichia coli at 50 ug/ml incubated for 24 hrs by agar well diffusion method; format: functional; conditions: read-out: DIZ; method in brief: as §1
Aspergillus niger [16] = assay: Antifungal activity against Aspergillus niger at 100 ug/ml incubated for 48 hrs by agar well diffusion method; format: functional; conditions: read-out: DIZ; method in brief: as §2
Bacillus subtilis [17] = assay: Antibacterial activity against Bacillus subtilis at 100 ug/ml incubated for 24 hrs by agar well diffusion method; format: functional; conditions: read-out: DIZ; method in brief: as §1
Escherichia coli [18] = assay: Antibacterial activity against Escherichia coli at 100 ug/ml incubated for 24 hrs by agar well diffusion method; format: functional; conditions: read-out: DIZ; method in brief: as §1
Candida albicans [19] = assay: Antifungal activity against Candida albicans at 75 ug/ml incubated for 48 hrs by agar well diffusion method; format: functional; conditions: read-out: DIZ; method in brief: as §2
Aspergillus niger [20] = assay: Antifungal activity against Aspergillus niger at 75 ug/ml incubated for 48 hrs by agar well diffusion method; format: functional; conditions: read-out: DIZ; method in brief: as §2
Klebsiella pneumoniae [21] = assay: Antibacterial activity against Klebsiella pneumoniae at 75 ug/ml incubated for 24 hrs by agar well diffusion method; format: functional; conditions: read-out: DIZ; method in brief: as §1
Aspergillus niger [22] = assay: Antifungal activity against Aspergillus niger at 25 ug/ml incubated for 48 hrs by agar well diffusion method; format: functional; method in brief: as §2
Bacillus subtilis [23] = assay: Antibacterial activity against Bacillus subtilis at 75 ug/ml incubated for 24 hrs by agar well diffusion method; format: functional; conditions: read-out: DIZ; method in brief: as §1
Fusarium oxysporum [24] = assay: Antifungal activity against Fusarium oxysporum at 75 ug/ml incubated for 48 hrs by agar well diffusion method; format: functional; conditions: read-out: DIZ; method in brief: as §2
Bacillus subtilis [25] = assay: Antibacterial activity against Bacillus subtilis at 50 ug/ml incubated for 24 hrs by agar well diffusion method; format: functional; method in brief: as §1
Escherichia coli [26] = assay: Antibacterial activity against Escherichia coli at 25 ug/ml incubated for 24 hrs by agar well diffusion method; format: functional; conditions: read-out: DIZ; method in brief: as §1
Fusarium oxysporum [27] = assay: Antifungal activity against Fusarium oxysporum at 25 ug/ml incubated for 48 hrs by agar well diffusion method; format: functional; conditions: read-out: DIZ; method in brief: as §2
Fusarium oxysporum [28] = assay: Antifungal activity against Fusarium oxysporum at 50 ug/ml incubated for 48 hrs by agar well diffusion method; format: functional; conditions: read-out: DIZ; method in brief: as §2

| SMILES | zone of inhibition at 50 µg/mL (Klebsiella pneumoniae [1]) | zone of inhibition at 25 µg/mL (Klebsiella pneumoniae [2]) | zone of inhibition at 50 µg/mL (Candida albicans [3]) | zone of inhibition at 100 µg/mL (Staphylococcus aureus [4]) | zone of inhibition at 25 µg/mL (Staphylococcus aureus [5]) | zone of inhibition at 25 µg/mL (Candida albicans [6]) | zone of inhibition at 50 µg/mL (Staphylococcus aureus [7]) | zone of inhibition at 100 µg/mL (Klebsiella pneumoniae [8]) | zone of inhibition at 75 µg/mL (Staphylococcus aureus [9]) | zone of inhibition at 100 µg/mL (Fusarium oxysporum [10]) | zone of inhibition at 100 µg/mL (Candida albicans [11]) | zone of inhibition at 100 µg/mL (Aspergillus niger [16]) | zone of inhibition at 100 µg/mL (Bacillus subtilis [17]) | zone of inhibition at 75 µg/mL (Candida albicans [19]) | zone of inhibition at 75 µg/mL (Aspergillus niger [20]) | zone of inhibition at 75 µg/mL (Klebsiella pneumoniae [21]) | zone of inhibition at 75 µg/mL (Bacillus subtilis [23]) | zone of inhibition at 75 µg/mL (Fusarium oxysporum [24]) | zone of inhibition at 25 µg/mL (Fusarium oxysporum [27]) | zone of inhibition at 50 µg/mL (Fusarium oxysporum [28]) | further results |
| --- | --- | --- | --- | --- | --- | --- | --- | --- | --- | --- | --- | --- | --- | --- | --- | --- | --- | --- | --- | --- | --- |
| CC(C)[C@H](N)C(=O)Oc1ccc2c(=O)c3ccccc3oc2c1.Cl | 12 mm | 16 mm | 11 mm | 24 mm | 14 mm | 8 mm | 17 mm | 27 mm | 21 mm | 21 mm | 19 mm | 21 mm | 24 mm | 16 mm | 17 mm | 21 mm | 20 mm | 19 mm | 10 mm | 15 mm | IC50 (Erythrocyte): 82 µg/mL; zone of inhibition at 50 µg/mL (Aspergillus niger [12]; read-out: DIZ): 12 mm; zone of inhibition at 75 µg/mL (Escherichia coli [13]): 19 mm; zone of inhibition at 25 µg/mL (Bacillus subtilis [14]; read-out: DIZ): 10 mm; zone of inhibition at 50 µg/mL (Escherichia coli [15]): 15 mm; zone of inhibition at 100 µg/mL (Escherichia coli [18]): 23 mm; zone of inhibition at 25 µg/mL (Aspergillus niger [22]; read-out: DIZ): 9 mm; zone of inhibition at 50 µg/mL (Bacillus subtilis [25]; read-out: DIZ): 15 mm; zone of inhibition at 25 µg/mL (Escherichia coli [26]): 11 mm |
| N[C@@H](Cc1ccc(O)cc1)C(=O)O [TYROSINE] | 7 mm | 4 mm | 8 mm | 17 mm | 4 mm | 4 mm | 8 mm | 15 mm | 12 mm | 14 mm | 15 mm | 11 mm | 12 mm | 13 mm | 7 mm | 11 mm | 9 mm | 12 mm | 3 mm | 7 mm | diameter of the inhibition zone (DIZ) (Aspergillus niger [12]): inactive; diameter of the inhibition zone (DIZ) (Bacillus subtilis [14]): inactive; diameter of the inhibition zone (DIZ) (Aspergillus niger [22]): inactive; diameter of the inhibition zone (DIZ) (Bacillus subtilis [25]): inactive |
